Measurements from different studies.
Each line is one published result; the experiments were not run side by side.
Target: Phosphatidylinositol 3-kinase catalytic subunit type 3 (PIK3C3, Homo sapiens, UniProt Q8NEB9)

The remaining binding of C[C@@H]1CCN(c2nccc(-c3cnn4ncccc34)n2)C1 is reported as 70% (binding; 1 µM).
For O=C(Nc1c[nH]nc1C(=O)NC1CCNCC1)c1cc(F)cc(F)c1, the remaining binding was 90% (binding; competition with immobilised ligand; 1 µM).
With COc1cnc(Nc2cccc(S(N)(=O)=O)c2)nc1N1CCN(c2ccccc2)CC1 the remaining binding was 76% (binding; competition with immobilised ligand; 1 µM).
With c1ccc(N2CCN(Cc3nc4ccccc4[nH]3)CC2)nc1 the remaining binding was 100% (cell-free assay; competition with immobilised ligand; 1 µM).
With COc1ncc2cc3ccccc3nc2c1C#N the remaining binding was 92% (cell-free assay; competition with immobilised ligand; 5 µM).
Cc1cnn2ncc(-c3ccnc(N(C)C)n3)c2c1 gave a remaining binding of 87% (binding; 1 µM).
O=C(N[C@H]1CCCCC/C=C\C2C[C@@]2(C(=O)O)NC(=O)[C@@H]2C[C@@H](Oc3ccncc3)CN2C1=O)OC1CCCC1 (stereo partly drawn) gave a remaining binding of 100% (cell-free assay; competition with immobilised ligand; 1 µM).
CN(CCCC(F)(F)F)c1nccc(-c2cnn3ncccc23)n1 gave a remaining binding of 100% (binding; 1 µM).
Nc1c(C(=O)NCc2ccc(C(=O)NCCCC3CCCCC3)cc2)cnn1-c1ccccc1 gave a remaining binding of 99% (cell-free assay; competition with immobilised ligand; 0.1 µM).
With O=C(c1ccc(Nc2nccc(-c3cc4ccccc4s3)n2)cc1)N1CCC(N2CCCC2)CC1 the remaining binding was 4.9% (binding; competition with immobilised ligand; 1 µM).
With FC(F)(F)Oc1cccc(-c2cnc3ccc(-c4ccncc4)nn23)c1 the remaining binding was 34% (cell-free assay; competition with immobilised ligand; 5 µM).
CN(C)c1nccc(-c2cnc3ncccn23)n1 has a remaining binding of 48% (binding; 1 µM).
CO[C@@H](C)c1c(Nc2ccc([C@H](N(C)C(=O)C3CCS(=O)(=O)CC3)C(F)(F)F)cc2)cnc2cc(Cl)nn12 has a remaining binding of 100% (cell-free assay; competition with immobilised ligand; 1 µM).
The remaining binding of COc1cnc(Nc2cccc(S(N)(=O)=O)c2)nc1N1CCN(c2ccccc2)C(=O)C1 is reported as 64% (binding; competition with immobilised ligand; 1 µM).
O=C(NCCCN1CCOCC1)c1ccc(Nc2ncc(Cl)c(-c3ccc(Cl)s3)n2)cc1 gave a remaining binding of 33% (binding; competition with immobilised ligand; 1 µM).
For O=S(=O)(NC1CCC(c2cc(F)ccc2F)(S(=O)(=O)c2ccc(Cl)cc2)CC1)C(F)(F)F (stereo not drawn), the remaining binding was 100% (cell-free assay; competition with immobilised ligand; 1 µM).
The remaining binding of CC1CCCN1c1nccc(-c2cnn3ncccc23)n1 (stereo not drawn) is reported as 100% (binding; 1 µM).
O=C(c1ccc(Nc2ncc(Cl)c(-c3ccc(Cl)s3)n2)cc1)N1CCC(N2CCCC2)CC1 has a remaining binding of 54% (binding; competition with immobilised ligand; 1 µM).
For Nc1ncc2c(n1)-c1c([nH]c3ccc(C#CC4CC4)cc13)CCCC2, the remaining binding was 93% (binding; competition with immobilised ligand; 1 µM).
The remaining binding of O=C(O)[C@@H]1[C@@H](Cn2nnc3ccccc3c2=O)CC[C@H]1C(=O)c1ccc(OCCC2CCOCC2)cc1 is reported as 96% (cell-free assay; competition with immobilised ligand; 1 µM).
With N[C@H]1CCN(c2nccc(-c3cnn4ncccc34)n2)C1 the remaining binding was 77% (binding; 1 µM).
